In ChEMBL document CHEMBL1154767, “Reversal agent and linker variants of reversed chloroquines: activities against Plasmodium falciparum” (J Med Chem, 2010) one finds IC50 and selectivity ratio data, which are given here for 13 molecules.

Data set [1] concerns Plasmodium falciparum. Briefly: Antimalarial activity against chloroquine-resistant Plasmodium falciparum Dd2 after 72 hrs by fluorescence based method. It is filed as functional, organism-based. Conditions: Dd2, 72 h. A digest of the protocol:
(§1)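 Asynchronous parasite cultures diluted with uninfected erythrocytes in RPMI-1640 plus 0.5% Albumax II to 0.2% parasitemia, 2% hematocrit. Drugs diluted from 10 mM DMSO stock, final 0 to 10^-4 M, triplicate wells. After 72 h under standard culture conditions, read by SYBR Green I fluorescence (ex 497, em 520 nm). IC50 from nonlinear regression of fluorescence vs log[drug].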

In data set [2] the test system is Plasmodium falciparum. Nature of the data set: Antimalarial activity against chloroquine-sensitive Plasmodium falciparum D6 after 72 hrs by fluorescence based method. It is filed as functional, organism-based. As to conditions: D6, 72 h. A digest of the protocol:
as §1

Data set [3] can be described thus: Therapeutic index, ratio of IC50 for C57B1/6J mice (Mus musculus) splenic lymphocyte to IC50 for chloroquine-sensitive Plasmodium falciparum D6. Conditions: read-out: TI.
Data set [4] in a line: Therapeutic index, ratio of IC50 for C57B1/6J mice (Mus musculus) splenic lymphocyte to IC50 for chloroquine-resistant Plasmodium falciparum Dd2. As to conditions: read-out: TI.

For `O=C(CNCCNc1ccnc2cc(Cl)ccc12)N(Cc1ccccc1)Cc1ccccc1`, the 50% inhibitory concentration (IC50) (as a rule, the concentration at which inhibition is half-maximal) in the data set on Plasmodium falciparum [1] worked out at 16 nM; in the data set on Plasmodium falciparum [2], 14 nM.
For `Clc1ccc2c(N3CCN(CCN(Cc4ccccc4)Cc4ccccc4)CC3)ccnc2c1`, in that order: 115 nM and 52 nM.
Regarding `Clc1ccc2c(NCCCNCCN(Cc3ccccc3)Cc3ccccc3)ccnc2c1`, the results for the IC50 in the data set with Plasmodium falciparum [1] and in the data set with Plasmodium falciparum [2] were 6 nM and 2 nM, respectively.
The like results for `Clc1ccc2c(NCCNCCN(Cc3ccccc3)Cc3ccccc3)ccnc2c1` were, in that order, 16 nM and 10 nM.
`Clc1ccc2c(NCCNCCCN(Cc3ccccc3)Cc3ccccc3)ccnc2c1`: the IC50 in the data set with Plasmodium falciparum [1] amounted to 16 nM; with Plasmodium falciparum [2] it was 7 nM.
As for `O=C(CNCCNc1ccnc2cc(Cl)ccc12)N(c1ccccc1)c1ccccc1`, the IC50 in the data set on Plasmodium falciparum [1] is 13 nM; in the data set on Plasmodium falciparum [2], 5 nM. The selectivity ratio in data set [3] came to 12000; in data set [4] it was 4800.
Turning to `Clc1ccc2c(NCCCNCCCCN(Cc3ccccc3)Cc3ccccc3)ccnc2c1`, the IC50 with Plasmodium falciparum [1] turned out to be 11 nM; in the data set on Plasmodium falciparum [2], 8 nM.
For `CN(CCCNc1ccnc2cc(Cl)ccc12)CCCN1c2ccccc2CCc2ccccc21`, in that order: 5 nM and 3 nM.
For `Clc1ccc2c(NCCN(CCN(Cc3ccccc3)Cc3ccccc3)CCN(Cc3ccccc3)Cc3ccccc3)ccnc2c1`, the IC50 with Plasmodium falciparum [1] turned out to be 5 nM; in the data set on Plasmodium falciparum [2] it was 2 nM.
The like results for `Clc1ccc2c(NCCCNCCCN(Cc3ccccc3)Cc3ccccc3)ccnc2c1` were, in that order, 34 nM and 23 nM.
Turning to `Clc1ccc2c(NCCCNCCN(c3ccccc3)c3ccccc3)ccnc2c1`, the IC50 in the data set on Plasmodium falciparum [1] stood at 27 nM; with Plasmodium falciparum [2], 26 nM.
For `O=C(CN1CCN(c2ccnc3cc(Cl)ccc23)CC1)N(c1ccccc1)c1ccccc1`, in that order: 101 nM and 49 nM.
Take `O=C(CN(CCNc1ccnc2cc(Cl)ccc12)CC(=O)N(c1ccccc1)c1ccccc1)N(c1ccccc1)c1ccccc1`: the IC50 in the data set on Plasmodium falciparum [1] worked out at 52 nM; with Plasmodium falciparum [2] it was 30 nM.
